Data: ChEMBL document CHEMBL4028890, “A Positive Allosteric Modulator of the Serotonin 5-HT2C Receptor for Obesity” (J Med Chem, 2017)
Calls of active or inactive are those of the source. The rule behind the calls is not given here.

How the values were obtained:
[1] = target: T1, 5-hydroxytryptamine receptor 2C (Homo sapiens) (UniProt P28335); test: Positive allosteric modulation of human 5-HT2C receptor expressed in human HeLa-K1 cells assessed as potentiation of 5-HT-induced inositol monophosphate release at 10 uM after 20 mins by HTRF assay relative to control; assay type: functional, cell-based
T1 sequence (whole entry): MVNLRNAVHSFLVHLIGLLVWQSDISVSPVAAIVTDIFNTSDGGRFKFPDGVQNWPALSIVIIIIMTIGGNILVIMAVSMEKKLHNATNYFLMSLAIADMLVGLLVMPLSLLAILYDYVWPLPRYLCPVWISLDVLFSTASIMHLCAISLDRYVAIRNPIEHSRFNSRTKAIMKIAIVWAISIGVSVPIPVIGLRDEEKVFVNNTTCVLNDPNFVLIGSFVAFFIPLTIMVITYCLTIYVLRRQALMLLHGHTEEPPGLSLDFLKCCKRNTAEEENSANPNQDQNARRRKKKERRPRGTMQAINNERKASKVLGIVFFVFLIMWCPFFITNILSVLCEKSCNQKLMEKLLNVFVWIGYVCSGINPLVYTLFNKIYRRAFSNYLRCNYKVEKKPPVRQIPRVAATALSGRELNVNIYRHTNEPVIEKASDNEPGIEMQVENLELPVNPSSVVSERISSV
Summary of the method: (§1)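 IP-One HTRF assay in CHO-K1 cells (human 5-HT2A, 5-HT2B) or HeLa-K1 cells (human 5-HT2C), seeded and grown 24 h at 37 °C. Test compound and/or 5-HT added in stimulation buffer, then 20 min at 37 °C before IP1 read-out. Data normalized to 5-HT maximal effect and fitted by nonlinear regression. Triplicates, mean ± SD.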

[2] = Ratio of drug level in brain to plasma in Wistar rat at 10 mg/kg, ip measured up to 6 hrs; assay type: ADME, organism-based; conditions: read-out: BPR
[3] = target: T1, 5-hydroxytryptamine receptor 2C (Homo sapiens); test: Displacement of [3H]-LSD from human 5-HT2C receptor expressed in human HeLa-K1 cell membranes at 1 uM after 60 mins relative to control
Rattus norvegicus [4] = test: Antiobesity activity in restricted food access Wistar rat model assessed as reduction in body weight at 2 mg/kg, ip administered 30 mins prior to food presentation measured after 4 hrs on every day for 7 days; assay type: functional, organism-based
Summary of the method: (§2)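 Rats had food for 4 h/day. Once the feeding baseline was stable, compound (2 mg/kg ip) or vehicle was given 30 min before food presentation. Food and water intake read at the end of the 4 h period. Repeated on 7 consecutive days, with total intake and body weight tracked. Mean ± SEM, n ≥ 8.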

Rattus norvegicus [5] = test: Antiobesity activity in Wistar rat assessed as reduction in food intake at 2 mg/kg, ip after 4 hrs; assay type: functional, organism-based
Summary of the method: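 Male Wistar rats, 200−250 g, aged 10−12 weeks, food-deprived 16 h before refeeding. Compound given ip in sterile saline; food and water intake measured at 30, 60, 120 and 240 min after food presentation. Where used, antagonist (3 mg/kg, ip) or other pretreatments were injected 30 min before the compound. Mean ± SEM, at least eight rats per group.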

Rattus norvegicus [6] = test: Antiobesity activity in continuous food access Wistar rat model assessed as reduction in body weight at 2 mg/kg, ip administered daily for 7 days; assay type: functional, organism-based
Summary of the method: (§3)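 Wistar rats made obese on 60% fat diet (5.24 kcal/g) for 8 weeks. Free-feeding rats got a daily ip injection of compound (2 mg/kg) or vehicle for 7 days. Daily chow intake (kcal/kg body weight) and body weight gain (g) recorded. Mean ± SEM, n ≥ 8 per group.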

[7] = target: T2, 5-hydroxytryptamine receptor 2B (Homo sapiens, UniProt P41595); test: Positive allosteric modulation of human 5-HT2B receptor expressed in CHO-K1 cells assessed as potentiation of 5-HT-induced inositol monophosphate release at 10 uM after 20 mins by HTRF assay; assay type: cell-based; summary of the method: as §1
T2 sequence (P41595 whole entry): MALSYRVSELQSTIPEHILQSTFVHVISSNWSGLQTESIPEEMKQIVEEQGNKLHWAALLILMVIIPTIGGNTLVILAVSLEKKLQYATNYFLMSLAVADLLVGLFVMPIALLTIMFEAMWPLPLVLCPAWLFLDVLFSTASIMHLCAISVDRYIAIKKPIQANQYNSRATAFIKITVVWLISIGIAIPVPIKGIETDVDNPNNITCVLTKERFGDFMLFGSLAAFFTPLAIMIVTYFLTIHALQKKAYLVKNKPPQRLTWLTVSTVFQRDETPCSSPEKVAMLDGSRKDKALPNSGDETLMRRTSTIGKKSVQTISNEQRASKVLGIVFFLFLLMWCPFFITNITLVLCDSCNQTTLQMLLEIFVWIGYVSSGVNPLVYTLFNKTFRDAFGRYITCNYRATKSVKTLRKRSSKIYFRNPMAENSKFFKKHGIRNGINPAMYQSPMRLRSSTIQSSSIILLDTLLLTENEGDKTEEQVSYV

Rattus norvegicus [8] = test: Antiobesity activity in restricted food access Wistar rat model assessed as reduction in food intake at 2 mg/kg, ip administered 30 mins prior to food presentation measured after 4 hrs on every day for 7 days; assay type: functional, organism-based; summary of the method: as §2
Rattus norvegicus [9] = test: Antiobesity activity in continuous food access Wistar rat model assessed as reduction in food intake at 2 mg/kg, ip administered daily for 7 days; assay type: functional, organism-based; summary of the method: as §3
[10] = target: T1, 5-hydroxytryptamine receptor 2C (Homo sapiens); test: Displacement of [3H]-LSD from human 5-HT2C receptor expressed in human HeLa-K1 cell membranes at 10 uM after 60 mins relative to control
Summary of the method: (§4)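 Membranes from 5-HT2C-HeLa cells with test compound (10 μM) in 50 mM Tris-HCl pH 7.4. Radioligands: [3H]mesulergine 4 nM, [3H]LSD 2 nM (15 μg protein each), [3H]clozapine 15 nM (20 μg), 60 min at 27 °C. [3H]5-HT 2 nM (60 μg), 180 min at 4 °C. Nonspecific binding with 10 μM mianserin. Filtered and washed, then counted. Triplicates, mean ± SD.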

Rattus norvegicus [11] = test: In vivo positive allosteric modulation of serotonin-induced feeding suppression in Wistar rat at 2 mg/kg, ip after 4 hrs in presence of 5 mg/kg selective serotonin reuptake inhibitor sertraline; assay type: functional, organism-based
Summary of the method: (§5)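 Male Wistar rats, 200−250 g, 10−12 weeks, food-deprived 16 h before refeeding. Test compound given ip in sterile saline. Sertraline, ketanserin (2 mg/kg) or 5-HT2C antagonist (3 mg/kg) was given ip 30 min before the test compound. Food and water intake measured 30, 60, 120 and 240 min after food presentation. Mean ± SEM, at least 8 rats per group.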

[12] = target: T1, 5-hydroxytryptamine receptor 2C (Homo sapiens); test: Displacement of [3H]-mesulergine from human 5-HT2C receptor expressed in human HeLa-K1 cell membranes at 10 uM after 60 mins relative to control; summary of the method: as §4
Rattus norvegicus [13] = test: In vivo positive allosteric modulation of serotonin-induced feeding suppression in Wistar rat at 0.5 mg/kg, ip after 4 hrs in presence of 2 mg/kg selective serotonin reuptake inhibitor sertraline; assay type: functional, organism-based; summary of the method: as §5
[14] = target: T3, 5-hydroxytryptamine receptor 2A (Homo sapiens, UniProt P28223); test: Positive allosteric modulation of human 5-HT2A receptor expressed in CHO-K1 cells assessed as potentiation of 5-HT-induced inositol monophosphate release at 10 uM after 20 mins by HTRF assay; assay type: cell-based; summary of the method: as §1
T3 sequence (P28223 whole entry): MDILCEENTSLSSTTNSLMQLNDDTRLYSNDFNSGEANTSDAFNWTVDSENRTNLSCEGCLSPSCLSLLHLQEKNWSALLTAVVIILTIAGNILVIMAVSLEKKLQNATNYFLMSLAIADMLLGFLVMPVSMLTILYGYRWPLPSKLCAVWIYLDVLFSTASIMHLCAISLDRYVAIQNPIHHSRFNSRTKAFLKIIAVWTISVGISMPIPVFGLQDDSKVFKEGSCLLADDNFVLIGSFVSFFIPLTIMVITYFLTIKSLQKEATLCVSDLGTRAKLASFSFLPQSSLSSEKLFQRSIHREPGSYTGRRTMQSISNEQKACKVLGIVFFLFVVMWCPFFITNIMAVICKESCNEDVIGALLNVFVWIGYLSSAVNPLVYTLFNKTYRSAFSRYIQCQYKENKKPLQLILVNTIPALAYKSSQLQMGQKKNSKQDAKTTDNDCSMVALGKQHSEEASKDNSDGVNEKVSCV

Rattus norvegicus [15] = test: Antiobesity activity in Wistar rat assessed as reduction in food intake at 10 mg/kg, ip after 4 hrs relative to control; assay type: functional; design: scale not given: the % may be the effect or the level left; summary of the method: as §5
Rattus norvegicus [16] = test: Antiobesity activity in Wistar rat assessed as reduction in food intake at 2 mg/kg, ip after 4 hrs in presence of 5-HT2A antagonist ketanserin; assay type: functional, organism-based; summary of the method: as §5
[17] = target: T2, 5-hydroxytryptamine receptor 2B; test: Intrinsic agonist activity at human 5-HT2B receptor expressed in CHO-K1 cells assessed as induction of inositol monophosphate release at 10 uM after 20 mins by HTRF assay; assay type: cell-based; summary of the method: as §1
[18] = target: T1, 5-hydroxytryptamine receptor 2C (Homo sapiens); test: Displacement of [3H]-5-HT from human 5-HT2C receptor expressed in human HeLa-K1 cell membranes at 10 uM after 180 mins relative to control; summary of the method: as §4
Rattus norvegicus [19] = test: Toxicity in Wistar rat assessed as induction of hypolocomotion at 0.5 to 2 mg/kg, ip after 30 mins by elevated plus maze test; assay type: organism-based; conditions: in vivo, 0.5 h
Summary of the method: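 Maze-naive rats handled for 7 days. Placed in the centre facing an open arm 30 min after ip dosing. Open-arm entries and % time in open arms scored over 5 min. No retesting.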

[20] = target: T4, 5-hydroxytryptamine receptor 2C (Homo sapiens, UniProt P28335); test: (§6) Positive allosteric modulation of human 5-HT2C receptor expressed in human HeLa-K1 cells assessed as potentiation of 5-HT-induced inositol monophosphate release after 20 mins by HTRF assay; assay type: functional, cell-based; summary of the method: as §1
T4 sequence (P28335 whole entry): T1 sequence (whole entry)

[21] = target: T1, 5-hydroxytryptamine receptor 2C (Homo sapiens); test: as §6; assay type: functional, cell-based; summary of the method: as §1
[22] = target: T1, 5-hydroxytryptamine receptor 2C (Homo sapiens); test: Intrinsic agonist activity at human 5-HT2C receptor expressed in human HeLa-K1 cells assessed as induction of inositol monophosphate release after 20 mins by HTRF assay; assay type: functional, cell-based; summary of the method: as §1
[23] = target: T1, 5-hydroxytryptamine receptor 2C (Homo sapiens); test: Positive allosteric modulation of human 5-HT2C receptor expressed in human HeLa-K1 cells assessed as potentiation of 5-HT-induced inositol monophosphate release at 1 uM after 20 mins by HTRF assay relative to control; assay type: functional, cell-based
[24] = target: T3, 5-hydroxytryptamine receptor 2A; test: Intrinsic agonist activity at human 5-HT2A receptor expressed in CHO-K1 cells assessed as induction of inositol monophosphate release at 10 uM after 20 mins by HTRF assay; assay type: cell-based; summary of the method: as §1
Rattus norvegicus [25] = test: Antiobesity activity in Wistar rat assessed as reduction in food intake at 1 mg/kg, ip after 4 hrs in presence of 5-HT2C antagonist SB-242084; assay type: functional, organism-based; summary of the method: as §5
Rattus norvegicus [26] = test: Toxicity in Wistar rat assessed as induction of malaise at 2 mg/kg, ip measured 30 mins for 2 days by conditioned taste aversion test; assay type: organism-based; conditions: in vivo
Summary of the method: (§7)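 Rats water-deprived 24 h, then trained to drink from a graded bottle in 30 min sessions for 4 days. On day 5, 0.1% saccharin replaced water, and 30 min later rats got ip vehicle, compound (2 mg/kg) or LiCl (0.4 M, 7.5 mL/kg). Water intake was recorded over 30 min on the next 2 days, then a water or saccharin choice was measured.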

[27] = target: T1, 5-hydroxytryptamine receptor 2C (Homo sapiens); test: Displacement of [3H]-clozapine from human 5-HT2C receptor expressed in human HeLa-K1 cell membranes at 10 uM after 60 mins relative to control; summary of the method: as §4
Rattus norvegicus [28] = test: Toxicity in Wistar rat assessed as induction of hypolocomotion at 2 mg/kg, ip after 30 mins by open field test; assay type: organism-based; conditions: in vivo, 0.5 h
Summary of the method: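 Rats handled for 7 days before testing. Tested 30 min after ip dosing (2 mg/kg), placed in the centre of the open field. Distance walked was recorded automatically over 10 min. No retesting.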

Rattus norvegicus [29] = species on record: Rattus norvegicus; test: Toxicity in Wistar rat assessed as induction of malaise at 0.4 M measured 30 mins for 2 days by conditioned taste aversion test; conditions: in vivo, 0.5 h; summary of the method: as §7

c1ccc(Cn2cc(CNc3ccccn3)c3ccccc32)cc1
Activity [1]: 25%

c1ccc(Cn2cc(CNc3cccnc3)c3ccccc32)nc1
Activity [1]: 0%

N#Cc1ccccc1Cn1cc(CNc2cccnc2)c2ccccc21
Activity [1]: 7%

Cc1ccncc1NCc1cn(Cc2ccccc2)c2ccccc12
Activity [1]: 21%

Brc1cccc(Cn2cc(CNc3cccnc3)c3ccccc32)c1
Activity [1]: 7%

Fc1cc(Cl)ccc1Cn1cc(CNc2cccnc2)c2ccccc21
Activity [1]: 9%

c1ccc(Cn2cc(CNc3ccnnc3)c3ccccc32)cc1
Activity [1]: 0%

COc1cccc(Cn2cc(CNc3cccnc3)c3ccccc32)c1
Activity [1]: 0%

c1cncc(NCc2cn(Cc3ccncc3)c3ccccc23)c1
Activity [1]: 9%

Brc1ccc(Cn2cc(CNc3cccnc3)c3ccccc32)cc1
Activity [1]: 6%

Fc1ccccc1Cn1cc(CNc2cccnc2)c2ccccc21
Activity [1]: 6%

c1ccc(Cn2cc(CNc3cnccn3)c3ccccc32)cc1
Activity [1]: 0%

N#Cc1cccc(Cn2cc(CNc3cccnc3)c3ccccc32)c1
Activity [1]: 22%

Cc1ccccc1Cn1cc(CNc2cccnc2)c2ccccc21
Activity [1]: 7%

c1ccc(Cn2cc(CNc3ncccn3)c3ccccc32)cc1
Activity [1]: 0%

N#Cc1ccc(Cn2cc(CNc3cccnc3)c3ccccc32)cc1
Activity [1]: 7%

Clc1cccc(Cn2cc(CNc3cccnc3)c3ccccc32)c1
Activity [1]: 26%

c1ccc(Cn2cc(CNc3cccnc3)c3ccccc32)cc1
Kp at 6 h [2]: 3.8
inhibition [3]: 21%
Activity (Rattus norvegicus [4]): Active
Activity (Rattus norvegicus [5]): Active
Activity (Rattus norvegicus [6]): Active
Activity [7]: Not Active
Activity (Rattus norvegicus [8]): Active
Activity (Rattus norvegicus [9]): Active
inhibition [10]: 67%
Activity (Rattus norvegicus [11]): Active
inhibition [12]: 26%
Activity (Rattus norvegicus [13]): Active
Activity [14]: Not Active
Activity (Rattus norvegicus [15]): 50%
Activity (Rattus norvegicus [16]): Active
Activity [1]: 35%
Activity [17]: Not Active
inhibition [18]: 37%
Activity (Rattus norvegicus [19]): Toxic
EC50 [20]: 16 nM
Activity [21]: Dose-dependent effect
Activity [22]: inactive
Activity [23]: 28%
Activity [24]: Not Active
Activity (Rattus norvegicus [25]): Active
Activity (Rattus norvegicus [26]): Non-Toxic
inhibition [27]: 36%
Activity (Rattus norvegicus [28]): Toxic

[Cl-].[Li+] [CHLOROLITHIUM]
Activity (Rattus norvegicus [29]): Toxic
